Assay results taken from ChEMBL document CHEMBL4033772, “New Class of Antitrypanosomal Agents Based on Imidazopyridines” (ACS Med Chem Lett, 2017).
pEC50: −log10 of the molar value. Converted amounts (≈) assume the structure as drawn. The source made the active and inactive calls. The rule behind the calls is not given here.

What was measured:
[1] = Protein binding in Swiss Webster mouse plasma assessed as drug recovery at 2 uM by LC-MS/MS analysis; format: ADME, cell-free; details: read-out: Drug recovery
In short: (§1)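 Plasma protein binding measured in 100% mouse plasma, giving % recovery and % fraction unbound. Propranolol control included in every experiment.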

[2] = Fraction unbound in Swiss Webster mouse plasma at 2 uM by LC-MS/MS analysis; format: ADME, cell-free; in short: as §1
[3] = test system: Trypanosoma cruzi; assay: Antitrypanosomal activity against Trypanosoma cruzi Tulahuen amastigotes infected in mouse 3T3 cells after 6 days by beta galactosidase reporter asay; format: functional, cell-based; details: NIH3T3, 144 h
[4] = Cytotoxicity against human CRL8155 cells after 48 hrs by Alamar Blue-based assay; format: cell-based; details: CRL8155, 48 h
In short: (§2)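 Cytotoxicity tested against human lymphoblasts CRL-8155 and hepatocytes HepG2. Highest concentration tested was 50 µM.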

[5] = test system: HepG2; assay: Cytotoxicity against human HepG2 cells after 48 hrs by Alamar Blue-based assay; format: cell-based; details: HepG2, 48 h; in short: as §2
[6] = test system: Trypanosoma brucei brucei; assay: Antitrypanosomal activity against Trypanosoma brucei brucei BF427 after 48 hrs by Alamar Blue-based assay; format: functional; details: BF427, 48 h
[7] = Solubility of the compound in PBS at pH 7.4 at 50 uM after overnight incubation by LC-MS/MS method; format: physicochemical
In short: (§3)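 Solubility measured at pH 7.4, 6.5 and 2.0.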

[8] = test system: Liver; assay: Stability of the compound in mouse liver microsomes assessed as compound remaining by LC-MS/MS method; format: ADME, microsome
In short: (§4)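 Incubation with mouse liver microsomes, run in duplicate. Testosterone and dextromethorphan included as controls in each assay.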

[9] = Half life in mouse liver microsomes by LC-MS/MS method; format: ADME, microsome; in short: as §4
[10] = Solubility of the compound in HCl at pH 2.0 at 50 uM after overnight incubation by LC-MS/MS method; format: physicochemical; in short: as §3
[11] = Solubility of the compound in PBS at pH 6.5 at 50 uM after overnight incubation by LC-MS/MS method; format: physicochemical; in short: as §3
[12] = test system: Trypanosoma cruzi; assay: Antitrypanosomal activity against bioluminescent PpyRE9h expressing Trypanosoma cruzi Tulahuen […] infected subcutaneously in BALB/c mouse assessed as suppression of Trypanosoma cruzi infection at 100 mg/kg, po qd administered for 5 days measured after 6 weeks by IVIS imaging analysis; format: functional, organism-based
[13] = AUC in Swiss Webster mouse at 50 mg/kg, po by LC-MS/MS analysis; format: ADME, organism-based; details: in vivo
In short: (§5)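 Oral single dose of 50 mg/kg to mice (n=3). Blood sampled at time points up to 24 h. Cmax and AUC reported as average ± SEM.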

[14] = Cmax in Swiss Webster mouse at 50 mg/kg, po by LC-MS/MS analysis; format: ADME, organism-based; set-up: dose 50 mg/kg, route oral; details: in vivo; in short: as §5
[15] = Plasma concentration in Swiss Webster mouse at 5 mg/kg, ip after 1 hr by LC-MS/MS analysis; format: ADME, organism-based
In short: (§6)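 Mice in groups of three got a single 5 mg/kg ip dose. Animals were sacrificed 1 h postdose, and brain and plasma were collected for analysis. Brain:plasma ratio was calculated from the mean concentrations.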

[16] = test system: Mus musculus; assay: Toxicity in BALB/c mouse infected with bioluminescent PpyRE9h expressing Trypanosoma cruzi Tulahuen […] at 50 mg/kg, po twice daily for 5 days measured after 6 weeks; format: organism-based; details: in vivo, 1008 h
In short: (§7)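 Balb/c mice infected SC on day 0 with 2x10^4 T. cruzi Tulahuen trypomastigotes expressing red-shifted luciferase (PpyRE9h). Oral dosing at 50 mg/kg twice daily on days 7-11 post-infection. D-luciferin (120 mg/kg) injected SC, mice anesthetized and imaged by IVIS 10-15 min later, at time points out to 42 days. Mice observed for toxicity.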

[17] = Plasma concentration in BALB/c mouse subcutaneously infected with bioluminescent PpyRE9h expressing Trypanosoma cruzi Tulahuen […] at 50 mg/kg, po twice daily measured 1 hr post seventh dose; format: ADME, organism-based
In short: (§8)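 Infected Balb/c mice on the twice-daily 50 mg/kg oral regimen. Tail blood collected at the 7th dose, immediately before and 1 h and 6 h after administration (n=3).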

[18] = test system: Trypanosoma cruzi; assay: Antitrypanosomal activity against bioluminescent PpyRE9h expressing Trypanosoma cruzi Tulahuen […] infected subcutaneously in BALB/c mouse assessed as suppression of Trypanosoma cruzi infection at 50 mg/kg, po twice daily for 5 days measured after 6 weeks by IVIS imaging analysis; format: functional, organism-based; in short: as §7
[19] = Plasma concentration in BALB/c mouse subcutaneously infected with bioluminescent PpyRE9h expressing Trypanosoma cruzi Tulahuen […] at 50 mg/kg, po twice daily measured immediately before seventh dose
[20] = Ratio of drug level in Swiss Webster mouse brain to plasma at 5 mg/kg, ip measured after 1 hr by LC-MS/MS analysis; format: ADME, organism-based; details: read-out: BPR; in short: as §6
[21] = Plasma concentration in BALB/c mouse subcutaneously infected with bioluminescent PpyRE9h expressing Trypanosoma cruzi Tulahuen tryptomastigotes at 50 mg/kg, po twice daily measured 6 hrs post seventh dose; format: ADME, organism-based; in short: as §8
[22] = Drug level in Swiss Webster mouse brain at 5 mg/kg, ip after 1 hr by LC-MS/MS analysis; format: ADME, organism-based; details: read-out: Drug uptake; in short: as §6
[23] = Selectivity ratio of EC50 for Trypanosoma cruzi Tulahuen amastigotes to EC50 for Trypanosoma brucei brucei BF427; format: functional

pEC50 [3] | EC90 [3] [nM] | pEC50 [6] | EC90 [6] [nM] | Compound | pEC50 [4] | pEC50 [5] | further results
 |  |  |  | CC(C)NCC(O)COc1cccc2ccccc12 (stereo not given) [PROPRANOLOL] |  |  | recovery at 2 µM [1]: 75.7%; fraction unbound at 2 µM [2]: 0.114
5.00 | > 20000 | < 4.70 | > 20000 | O=C(Nc1ccc2nc(-c3ccc(F)c(F)c3)cn2c1)N1CC[C@H](F)C1 | < 4.30 | < 4.30 | 
5.97 | 1730 | 6.21 | 770 | O=C(Nc1ccn2cc(-c3ccccc3)nc2c1)N1CC[C@H](F)C1 | 4.35 | < 4.30 | 
6.00 | 1580 | 6.14 | 870 | O=C(Nc1ccn2cc(-c3cccc(F)c3F)nc2c1)N1CCCCC1 | < 4.30 | < 4.30 | 
6.24 | 1520 | 6.15 | > 20000 | Cn1nc(C(C)(C)C)cc1C(=O)Nc1ccn2cc(-c3ccc(F)c(F)c3)nc2c1 | < 4.30 | < 4.30 | 
< 4.70 | > 20000 | < 4.70 | > 20000 | O=C(Nc1ccn2cc(-c3nccs3)nc2c1)N1CC[C@H](F)C1 | < 4.30 | < 4.30 | 
6.15 | 880 | 6.80 | 820 | O=C(Nc1ccn2cc(-c3cccc(F)c3)nc2c1)N1CC[C@H](F)C1 | 4.53 | < 4.30 | solubility at 50 µM [7]: 49.7 µM (≈ 17 µg/mL); recovery at 2 µM [1]: 68.5%; Stability [8]: 84.5%; fraction unbound at 2 µM [2]: 0.03; half-life [9]: > 1 h; solubility at 50 µM [10]: 52 µM (≈ 17.8 µg/mL); solubility at 50 µM [11]: 43.8 µM (≈ 15 µg/mL)
 |  |  |  | CCN(CC)CCCC(C)Nc1c2ccc(Cl)cc2nc2ccc(OC)cc12 (stereo not given) [QUINACRINE] | 5.37 |  | 
5.60 | > 20000 | < 4.70 | > 20000 | O=C(Nc1ccn2cc(-c3ccc(F)c(F)c3)nc2n1)N1CC[C@H](F)C1 | < 4.30 | < 4.30 | recovery at 2 µM [1]: 49%; fraction unbound at 2 µM [2]: 0.081; solubility at 50 µM [11]: 42 µM (≈ 15.2 µg/mL)
6.16 | 1360 |  |  | O=C(Cn1ccnc1[N+](=O)[O-])NCc1ccccc1 [BENZNIDAZOLE] |  |  | Activity [12]: Active
7.05 | 150 | 7.70 | 50 | O=C(Nc1cc2nc(-c3ccc(F)c(F)c3)cn2cn1)N1CC[C@H](F)C1 | < 4.30 | < 4.30 | solubility at 50 µM [7]: 2.1 µM (≈ 0.759 µg/mL); AUC [13]: 59.8 µM·h; Cmax [14]: 5.7 µM; concentration at 1 h [15]: 1.31 µM; Activity [16]: Non-Toxic; concentration at 1 h [17]: 9 µM; recovery at 2 µM [1]: 56.1%; Activity [18]: Active; concentration at 0 hr [19]: 4.8 µM; Stability [8]: 96%; fraction unbound at 2 µM [2]: 0.099; Kp at 1 h [20]: 0.856; concentration at 6 h [21]: 5.8 µM; half-life [9]: > 1 h; solubility at 50 µM [10]: 1.6 µM (≈ 0.578 µg/mL); concentration at 1 h [22]: 1.12 µM; solubility at 50 µM [11]: 2.4 µM (≈ 0.867 µg/mL)
5.04 | > 20000 | < 4.70 | > 20000 | Cc1noc(C)c1C(=O)Nc1ccn2cc(-c3ccc(F)c(F)c3)nc2c1 | < 4.30 | < 4.30 | 
5.65 | 2570 | 6.49 | 730 | O=C(Nc1ccn2cc(-c3ccc(F)c(F)c3)nc2c1)N1CCCC1 | < 4.30 | < 4.30 | Ratio EC50 [23]: 7
5.51 | 4530 | 6.01 | 1480 | O=C(Nc1ccn2cc(-c3cccc(F)c3)nc2c1)N1CCCCC1 | < 4.30 | < 4.30 | 
